Several values for one entry are separate records, joined by “and”; a condition that tells them apart may be missing. Identical values can stand only once. Like-named read-outs stand apart in the source and are kept apart here.
Columns and labels:
[1] = cited from earlier work
T. cruzi amastigotes = assay: T. cruzi; format: cell-based, Trypanosoma cruzi; settings: read-out: EC50 T. cruzi
How it was run: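 β-galactosidase-expressing Tulahuen strain grown as intracellular amastigotes in murine 3T3 fibroblasts, 96-well format, colorimetric read-out. Test compounds HPLC-purified to a single peak, with ≥95% estimated purity by 1H NMR. Each tested in triplicate to derive EC50.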

[2] = Single oral dose pharmacokinetics in BALB/c mice; format: in vivo; settings: single dose 50 mg/kg oral gavage; for AUC 0_5hr, Mouse 1, 2, 3 / Tmax, Mouse 1, 2, 3 / Cmax, Mouse 1, 2, 3: Balb/c mice, individual mice, 50 mg/kg; for Cmax, Mouse 1, 2, 3: plasma
[3] = test system: T. cruzi trypomastigotes (Tulahuen strain); assay: Efficacy in mice infected with T. cruzi; format: in vivo; settings: days 7–27 post-infection
How it was run: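 Female BALB/c mice (7–8 weeks) infected subcutaneously with 1×10^4 Tulahuen trypomastigotes; treatment began day 7 post-infection. Groups of 6 dosed by oral gavage twice daily for 21 days, 100 µL per dose in 20% (w/v) hydroxypropyl β-cyclodextrin; vehicle-only group included. Parasitemia counted in 5 µL tail blood under coverslip, 50 high-power fields, through day 97. Pre-morbid mice euthanized; survivors sacrificed day 100.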

T. cruzi = assay: PCR detection of T. cruzi parasitemia in blood of treated mice at day 100; format: in vivo; settings: for PCR parasite detection after 100 days post infection: days 7–27 post-infection, groups of 6
[4] = mice and rats; cited from earlier work
[5] = 50 mg/kg oral gavage twice per day
[6] = 20 mg/kg oral gavage twice per day

c1ccc(-c2ccc(Cn3cncc3CNc3ccc(-c4cncs4)c(-c4ccccc4)c3)cc2)cc1 [Compound 27a]
pharmacokinetic profile in mice [1]: good pharmacokinetic profile

c1ccc(-c2ccc(Cn3cncc3CNc3ccc(-c4nc5ccccc5s4)c(-c4ccccc4)c3)cc2)cc1 [Compound 27d]
pharmacokinetic profile in mice [1]: good pharmacokinetic profile

CC(C)c1ccc(Cn2cncc2CNc2ccc(-c3nc4ccccc4s3)c(-c3ccccc3)c2)cc1 [Compound 32a]
EC50 (T. cruzi amastigotes; Table 3, general structure III): 860 nM

CCc1ccc(Cn2cncc2CNc2ccc(-c3nc4ccccc4s3)c(-c3ccccc3)c2)cc1 [Compound 32b]
EC50 (T. cruzi amastigotes; Table 3, general structure III): 190 nM

Fc1ccc(Cn2cncc2CNc2ccc(-c3nc4ccccc4s3)c(-c3ccccc3)c2)c(F)c1 [Compound 32d]
EC50 (T. cruzi amastigotes; Table 3, general structure III): 630 nM

Cc1ccccc1-c1ccc(Cn2cncc2CNc2ccc(-c3nc4ccccc4s3)c(-c3ccccc3)c2)cc1 [Compound 32f]
EC50 (T. cruzi amastigotes; Table 3, general structure III): 180 nM

Cc1ccccc1-c1cc(NCc2cncn2Cc2ccc(-c3ccccc3)cc2)ccc1-c1nc2ccccc2s1 [Compound 32g]
EC50 (T. cruzi amastigotes; Table 3, general structure III): 42 nM

Cc1cccc(-c2cc(NCc3cncn3Cc3ccc(-c4ccccc4)cc3)ccc2-c2nc3ccccc3s2)c1C [Compound 32h]
EC50 (T. cruzi amastigotes; Table 3, general structure III): 101 nM

c1ccc(Cn2cncc2CNc2cccc(-c3ccccc3)c2)cc1 [Compound 35e]
EC50 (T. cruzi amastigotes; Table 4, general structure IV): 400 nM

Cc1ccccc1-c1cccc(NCc2cncn2Cc2ccccc2)c1 [Compound 35g]
EC50 (T. cruzi amastigotes; Table 4, general structure IV): 310 nM

Cc1cccc(-c2cccc(NCc3cncn3Cc3ccccc3)c2)c1C [Compound 35i]
EC50 (T. cruzi amastigotes; Table 4, general structure IV): 300 nM

c1ccc(Cn2cncc2CNc2cccc(-c3cccnc3)c2)cc1 [Compound 35j]
EC50 (T. cruzi amastigotes; Table 4, general structure IV): 760 nM

Nc1cc(-c2ccccc2)ccc1Cn1cncc1CNc1ccc(Cl)c(-c2ccccc2)c1 [Compound 44a, (6-Chloro-biphenyl-3-yl)-[3-(3-amino-biphenyl-4-ylmethyl)-3H-imidazol-4-ylmethyl]-amine]
EC50 (T. cruzi amastigotes; Table 5, general structure V): 1.5 nM and 2.1 nM | AUC 0_5hr, Mouse 1, 2, 3 [2]: 6700 ng·h/mL and 5600 ng·h/mL | Tmax, Mouse 1, 2, 3 [2]: 1.0 h | Cmax, Mouse 1, 2, 3 [2]: 1900 ng/mL | suppression of parasitemia in blood (microscopy) [3, 5]: dramatically suppressed | PCR parasite detection after 100 days post infection (T. cruzi; [5]): 6 of 6 mice

N#Cc1ccc(NCc2cncn2Cc2ccc(-c3ccccc3)cc2N)cc1-c1ccccc1 [Compound 44b]
EC50 (T. cruzi amastigotes; Table 5, general structure V): 2.6 nM

Nc1cc(-c2ccccc2)ccc1Cn1cncc1CNc1ccc(-c2nc3ccccc3s2)c(-c2ccccc2)c1 [Compound 44d]
AUC 0_5hr, Mouse 1, 2, 3 [2]: 32400 ng·h/mL and 29000 ng·h/mL | Tmax, Mouse 1, 2, 3 [2]: 2.0 h | Cmax, Mouse 1, 2, 3 [2]: 8600 ng/mL | drug loss from plasma out to 5 hr ([2]; mice): significant drug loss was not observed | suppression of parasitemia in blood (microscopy) [3, 6]: dramatically suppressed | suppression of parasitemia in blood (microscopy) [3, 5]: most suppression | PCR parasite detection after 100 days post infection (T. cruzi; [6]): 5 of 6 mice | PCR parasite detection after 100 days post infection (T. cruzi; [5]): 2 of 6 mice | mice with parasitemia suppressed below PCR detectability (T. cruzi; 50 mg/kg twice per day, day 100): 4 of 6

Nc1cc(-c2ccccc2)ccc1Cn1cncc1CNc1ccc(-c2cncs2)c(-c2ccccc2)c1 [Compound 44e]
EC50 (T. cruzi amastigotes; Table 5, general structure V): 13 nM

CC[C@@H]([C@H](C)O)n1ncn(-c2ccc(N3CCN(c4ccc(OC[C@@H]5CO[C@@](Cn6cncn6)(c6ccc(F)cc6F)C5)cc4)CC3)cc2)c1=O [Posaconazole, posaconazole, reference compound]
terminal phase half-life [4]: 7 to 9 h | suppression of parasitemia in blood (microscopy) [3, 6]: most suppression | PCR parasite detection after 100 days post infection (T. cruzi; [6]): 0 of 6 mice

Reference: article PMC2771698 (Journal of medicinal chemistry, 2009)
